Screening results from PubChem BioAssay.
Hits are enriched below; roughly 27% of the tested compounds scored in any of these assays.
CYP2C19 inh: inhibitors of human CYP2C19. AID 778. actives 21% (n = 96,000). CYP2C19 Supersomes, luciferin-H EGE luminescence, 30 min. inhibition, % at 5 µM. P33261;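 active means CYP2C19 inhibition above a set limit at 5 µM in the primary screen, cut at about 50% in these data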;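 further: plate controls were negative control wells for no effect and 2.5 mM tranylcypromine positive control for full effect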
Rev-RRE block: disrupts HIV-1 Rev binding to RRE RNA; P05866; Rev peptide-RRE RNA binding, FRET; inhibition, % at 8 µM; actives 0.79% (n = 97,000); AID 704;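 active means inhibition above the screen-wide mean plus 3 SD, cut at about 35% in these data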;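 further: 0% = median DMSO wells and 100% = median Neomycin B control wells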
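Test system: Cy5-tagged RRE RNA duplex with fluorescein-tagged Rev peptide | Read-out: % inhibition of FRET ratio versus controls | Probe or stimulus: Labelled Rev peptide | Incubation: 5 min RNA-compound premix plus 15 min binding step, 25 °C | Technique: FRET fluorescence readout | Benchmarks: DMSO low control, neomycin B high control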
CYP2C19 act: activators of human cytochrome P450 2C19; 96,000 tested, under 10 active; recombinant CYP2C19, luciferin-H EGE luminescence; stronger effect = higher value; 0 = fully inhibited enzyme, 1 = untreated enzyme; P33261; activation factor at 5 µM;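 active means activation factor of at least 2 at 5 µM in the primary screen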;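 further: 0 = wells with 2.5 mM tranylcypromine and 1 = vehicle-only wells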
CYP2C9 inh: blocks human cytochrome P450 2C9; CYP2C9 Supersomes, luciferin-H conversion, luminescence; AID 777; inhibition, % at 5 µM; actives 20% (n = 96,000);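 active means blocking of liver enzyme CYP2C9 beyond about 50% at 5 µM, limit read from the data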
CYP2C9 act: activators of human CYP2C9 | P11712 | recombinant CYP2C9, luciferin-H conversion, luminescence; stronger effect = higher value; factor 1 = untreated enzyme, 0 = blocked | activation factor at 5 µM | actives 1.4% (n = 96,000) | AID 1024;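 active means activation factor of 2 or more for CYP2C9 at a 5 µM dose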;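 further: 0 = sulfaphenazole-blocked wells and 1 = vehicle-only wells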
Cav32 inh: blocks human Cav3.2 T-type calcium channel; B-score at 10 µM; AID 449739; Cav3.2-expressing cells, Fluo-4 calcium fluorescence FDSS; stronger effect = lower value; O95180; actives 4% (n = 100,000);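 active means single-dose well whose peak fluorescence ratio is a statistical outlier from its plate by either plate-standardised score or position-corrected B-score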
Target sequence (O95180 whole entry, looked up): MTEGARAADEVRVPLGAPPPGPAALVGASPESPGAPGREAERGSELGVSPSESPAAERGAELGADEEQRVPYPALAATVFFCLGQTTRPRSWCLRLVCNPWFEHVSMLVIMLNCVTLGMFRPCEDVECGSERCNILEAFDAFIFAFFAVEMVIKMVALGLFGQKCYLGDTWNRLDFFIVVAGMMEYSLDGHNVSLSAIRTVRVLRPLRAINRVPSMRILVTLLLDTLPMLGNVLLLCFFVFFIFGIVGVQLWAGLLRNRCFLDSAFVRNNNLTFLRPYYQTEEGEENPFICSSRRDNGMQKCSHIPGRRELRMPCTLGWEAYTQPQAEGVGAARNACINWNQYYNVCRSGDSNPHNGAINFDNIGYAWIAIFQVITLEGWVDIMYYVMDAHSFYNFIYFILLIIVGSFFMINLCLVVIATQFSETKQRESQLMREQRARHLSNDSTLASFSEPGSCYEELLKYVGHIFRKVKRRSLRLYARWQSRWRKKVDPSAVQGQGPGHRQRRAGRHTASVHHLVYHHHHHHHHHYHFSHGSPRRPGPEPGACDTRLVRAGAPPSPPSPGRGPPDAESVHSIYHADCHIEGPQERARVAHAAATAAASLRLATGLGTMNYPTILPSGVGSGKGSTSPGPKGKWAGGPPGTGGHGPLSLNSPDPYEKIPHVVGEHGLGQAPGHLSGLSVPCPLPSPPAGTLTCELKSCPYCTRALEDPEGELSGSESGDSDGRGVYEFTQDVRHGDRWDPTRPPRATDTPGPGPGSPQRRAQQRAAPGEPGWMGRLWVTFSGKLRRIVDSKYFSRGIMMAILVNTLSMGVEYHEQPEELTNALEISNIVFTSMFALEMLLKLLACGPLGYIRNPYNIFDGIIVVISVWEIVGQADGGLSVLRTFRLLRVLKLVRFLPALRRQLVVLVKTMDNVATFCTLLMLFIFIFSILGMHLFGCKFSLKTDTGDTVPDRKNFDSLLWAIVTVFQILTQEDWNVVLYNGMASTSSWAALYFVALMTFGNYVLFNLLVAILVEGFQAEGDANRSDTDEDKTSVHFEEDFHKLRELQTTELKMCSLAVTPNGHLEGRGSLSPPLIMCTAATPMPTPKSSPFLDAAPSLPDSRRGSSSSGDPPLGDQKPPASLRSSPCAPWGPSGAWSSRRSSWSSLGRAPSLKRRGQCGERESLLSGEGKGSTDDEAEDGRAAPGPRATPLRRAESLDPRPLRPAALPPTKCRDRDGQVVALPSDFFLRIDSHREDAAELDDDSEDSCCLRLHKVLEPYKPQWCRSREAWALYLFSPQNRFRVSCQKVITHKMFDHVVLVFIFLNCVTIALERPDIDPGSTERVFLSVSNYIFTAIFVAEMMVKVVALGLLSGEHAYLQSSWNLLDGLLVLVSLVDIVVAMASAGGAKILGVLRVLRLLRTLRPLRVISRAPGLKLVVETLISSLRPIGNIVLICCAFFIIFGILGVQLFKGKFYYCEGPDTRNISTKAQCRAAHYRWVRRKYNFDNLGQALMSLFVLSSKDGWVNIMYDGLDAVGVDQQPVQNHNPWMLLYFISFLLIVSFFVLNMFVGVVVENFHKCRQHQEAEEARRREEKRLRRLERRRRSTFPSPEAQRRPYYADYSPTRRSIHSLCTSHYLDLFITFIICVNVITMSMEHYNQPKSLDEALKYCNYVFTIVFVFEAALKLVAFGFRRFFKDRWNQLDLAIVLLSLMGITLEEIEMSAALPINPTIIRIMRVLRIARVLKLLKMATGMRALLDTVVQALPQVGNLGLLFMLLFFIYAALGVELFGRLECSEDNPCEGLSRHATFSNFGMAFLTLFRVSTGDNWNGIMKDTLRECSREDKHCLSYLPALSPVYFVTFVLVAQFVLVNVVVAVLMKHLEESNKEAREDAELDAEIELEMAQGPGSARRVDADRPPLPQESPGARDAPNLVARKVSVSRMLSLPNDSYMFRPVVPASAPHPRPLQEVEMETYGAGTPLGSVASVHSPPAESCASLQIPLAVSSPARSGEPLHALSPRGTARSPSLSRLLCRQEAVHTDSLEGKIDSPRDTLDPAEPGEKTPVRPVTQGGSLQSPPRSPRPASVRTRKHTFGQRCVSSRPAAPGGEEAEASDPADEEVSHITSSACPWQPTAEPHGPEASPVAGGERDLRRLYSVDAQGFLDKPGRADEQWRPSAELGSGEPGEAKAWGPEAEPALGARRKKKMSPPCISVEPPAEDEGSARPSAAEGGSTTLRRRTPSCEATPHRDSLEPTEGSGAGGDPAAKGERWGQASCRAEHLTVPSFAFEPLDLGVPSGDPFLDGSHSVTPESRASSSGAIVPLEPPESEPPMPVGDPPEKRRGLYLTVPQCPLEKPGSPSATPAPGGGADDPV
Numbers without * were called inactive; / = no result shown.

SMILES	CYP2C19 inh	Rev-RRE block	CYP2C19 act	CYP2C9 inh	CYP2C9 act	Cav32 inh
COc1ccc(-c2nnc(SCC(=O)NCc3cccs3)n2C(C)C)cc1	65.9*	3.5	0.3	54.2*	0.5	1.79
Cc1cc(C)c(C)c(OCc2nc(-c3cccnc3)no2)c1	68.3*	13.4	0.3	21.5	0.8	-0.133
O=C(NCC1CCCO1)C1C2C=CC3(CN(Cc4cccs4)C(=O)C13)O2 (configuration not stated)	3.4	3.9	1	17.3	0.8	0.659
Cc1csc(NC(=O)CSc2nnc(-c3ccoc3C)n2CCc2ccccc2)n1	46.8	5.6	0.5	56.6*	0.4	-3.83
COc1cccc(N=Cc2c(O)n(-c3cccc(C)n3)c(=O)c3ccccc23)c1	66.3*	10.5	0.3	53.0*	0.5	-0.27
Cc1ccc(OCC(=O)Nc2sc3c(c2C#N)CCC3)cc1	-12.9	5.0	1.1	24.8	0.8	-0.26
O=C(COC(=O)C1COc2ccccc2O1)NC(=O)NC1CCCC1 (configuration not stated)	-22.1	3.0	1.2	-6.1	1.1	-0.495
O=C(OCC#Cc1c(COC(=O)c2ccccc2)nnn1Cc1ccccc1)c1ccccc1	/	/	/	/	/	-0.556
O=C(CN1C(=O)c2ccccc2S1(=O)=O)NCCSc1ccccc1	79.3*	0.2	0.2	63.5*	0.4	0.729
COc1cccc(NC(=O)COC(=O)c2c(-c3ccccc3)noc2C)c1	60.3*	9.8	0.4	60.2*	0.4	0.00318
COc1cc(OC)c(CN2CCN(c3ccc(F)cc3)CC2)cc1Br	77.5*	/	0.2	11.1	0.9	-1.98
Cn1cccc1P(=O)(c1cccn1C)c1cccn1C	-7.8	1.8	1.1	-14.8	1.1	0.253
Fc1cccc(CSc2nc3ncccc3[nH]2)c1	46.5	2.3	0.5	28.7	0.7	0.123
Nc1cccc2c1C(=O)N(C(=O)c1ccc(Cl)c(S(=O)(=O)N3CCCCCC3)c1)C2=O	3.6	12.3	1	11.2	0.9	-0.316
O=C(NCc1ccco1)c1cc(-c2cccnc2)nc2ccccc12	39.2	/	0.6	70.4*	0.3	0.188
O=C(CCC(NC(=O)OCc1ccccc1)C(=O)OCC(=O)N1CCCCC1)OCC(=O)N1CCCCC1 (configuration not stated)	83.2*	10.0	0.2	91.7*	0.1	0.283
CCc1nnc(NC(=O)c2cc(-c3ccccc3)nn2-c2ccccc2)s1	6.5	-0.9	0.9	6.6	0.9	-3.47
CCOC(=O)c1c(C)oc2cc(Br)c(O)c(Br)c12	-1.7	/	1	67.3*	0.3	-2.06
Cc1ccc(SCCCn2cncn2)cc1	84.2*	9.0	0.2	31.0	0.7	-0.66
COc1cc(CN2CCN(c3cccc(C)c3C)CC2)cc(Br)c1O	32.1	/	0.7	23.3	0.8	-0.956
CN(C(=O)c1cccc(C#N)c1)c1nnc(-c2ccncc2)s1	93.3*	8.2	0.1	70.3*	0.3	0.289
CC(C)(Oc1ccc(Cl)cc1)C(=O)Nc1ccncc1	99.9*	-2.4	0	97.1*	0	-0.0273
CCc1ccccc1N(CC(=O)O)S(C)(=O)=O	-14.2	9.8	1.1	-18.9	1.2	-0.629
COc1cccc(NC(=O)CCCn2c(=S)[nH]c3ccccc3c2=O)c1	63.3*	8.5	0.4	78.0*	0.2	-2.14
FC(F)(F)c1nnc2ccc(-n3ccnc3)nn12	-3.3	8.5	1	-1.1	1	-0.304
SMILES	CYP2C19 inh	Rev-RRE block	CYP2C19 act	CYP2C9 inh	CYP2C9 act	Cav32 inh
CCOC(=O)N1CCC(NC(=O)c2ccc3c(c2)sc2nc(-c4ccc(OC)cc4)cn23)CC1	14.3	2.9	0.9	14.3	0.9	/
Cc1cc(/C=N/n2cnnc2)c(C)n1-c1ccc(Cl)cc1Cl	99.2*	0.4	0	94.0*	0.1	-2.18
COc1ccc(CCNC(=O)c2nnn(-c3ccc4c(c3)OCCO4)c2N)cc1OC	37.6	10.6	0.6	48.9	0.5	0.0561
Cc1nc(-c2cccc(S(=O)(=O)N3CCOCC3)c2)cs1	75.5*	-1.5	0.2	66.5*	0.3	0.286
CCCCC(=O)Nc1ccc(N2CCN(S(C)(=O)=O)CC2)cc1	2.2	2.5	1	4.9	1	1.12
CCCCOc1ccc(-c2nnn(CC(=O)NCCc3c[nH]c4ccccc34)n2)cc1	9.5	3.9	0.9	49.4	0.5	-0.751
CCOC(=O)c1cnc2ccc(OC)cc2c1Nc1ccc2c(c1)OCCO2	45.9	8.8	0.5	96.4*	0	-3.43
CCSc1ncc(/C=N/Nc2ccccc2)n1C	43.5	-4.8	0.6	51.9*	0.5	-2.2
CCCC(c1nnnn1Cc1cccs1)N1CCN(c2ccc(OC)cc2)CC1 (configuration not stated)	41.6	-2.4	0.6	35.3	0.6	-1.9
CC(C)(C)NC(=O)C(c1ccco1)N(C(=O)Cn1nnc(-c2ccc(F)cc2)n1)c1ccccc1F (configuration not stated)	23.4	0.3	0.8	11.8	0.9	-5.02*
FC(F)(F)C(Oc1nc(Nc2ccc(Cl)cc2)nc(N2CCOCC2)n1)C(F)(F)F	/	15.8	/	/	/	1.12
CCCCCCc1cc2cc(S(=O)(=O)c3ccc(Cl)cc3)c(=O)oc2cc1O	/	/	/	/	/	-0.214
O=C(NCC(=O)N(CCc1ccccc1)C(C(=O)NC1CCCC1)c1cccnc1)c1ccco1 (configuration not stated)	53.7*	1.9	0.5	51.6*	0.5	-0.348
O=C(c1ccccc1NS(=O)(=O)c1ccc(Br)s1)N1CCCC1	69.4*	2.9	0.3	8.4	0.9	-1.8
Nc1cc(-c2ccc(Cl)cc2)nn1S(=O)(=O)c1cccc2nsnc12	93.6*	12.4	0.1	86.0*	0.1	-6.4*
CCOC(=O)c1c(NC(=O)C2C3CCC(O3)C2C(=O)O)sc(C)c1-c1ccc(F)cc1 (configuration not stated)	15.6	1.5	0.8	13.1	0.9	/
CC(C(=O)N1CCCCC1)N1C(=O)c2ccccc2C1=O (configuration not stated)	-10.3	2.8	1.1	-11.0	1.1	-0.0912
C/C(=N\NC(=S)NCCc1ccccc1)c1ccc(C)cc1	/	2.2	/	/	/	-1.94
COC(=O)C1=C(C)NC(=O)C1(NC(=O)CN1CCCC1=O)C(F)(F)F (configuration not stated)	/	5.3	/	/	/	0.72
CCc1ccc(C(=O)Nc2cc3c(cc2Cl)OCCCO3)cc1	7.2	6.8	0.9	-117.4	2.2*	-0.911
c1ccc(Cn2nnnc2CN2CCN(Cc3ccc4c(c3)OCO4)CC2)cc1	17.7	6.7	0.8	4.0	1	0.525
Cc1cc(C=O)c(C)n1-c1ccc(N2CCCC2)c([N+](=O)[O-])c1	70.2*	1.5	0.3	43.6	0.6	-1.04
CCO[C@@H]1OC(C(N)=O)=C[C@H](C2CC2)[C@H]1CCCO	/	/	/	/	/	0.547
